Assay results as given in ChEMBL document CHEMBL4715683, “Discovery and characterization of a novel peptide inhibitor against influenza neuraminidase” (RSC Med Chem, 2020).
The source made the active and inactive calls. The calls are words filed in the database; no cut-off is given here.

Experiments:
Influenza A virus [1] = assay: Antiviral activity against Influenza A virus (H1N1) infected in dog MDCK cells assessed as inhibition of virus-induced cytopathic effect treated 1 hr post infection and measured after 48 hrs by CCK-8 assay; format: functional, organism-based
Influenza A virus [2] = assay: Antiviral activity against Influenza A virus H5N1 infected in dog MDCK cells assessed as inhibition of virus-induced cytopathic effect treated 1 hr post infection and measured after 48 hrs by CCK-8 assay; format: functional, organism-based
[3] = Binding affinity to influenza neuraminidase incubated for 2 hrs by ELISA; parameters: species or system Influenza A virus
How it was run: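 His-tagged neuraminidase expressed in E. coli BL21 and Ni-affinity purified was immobilised and blocked with BSA. Biotinylated peptides at varied concentrations were bound at 37 °C for 2 h, followed by streptavidin-HRP for 1 h and HRP substrate for 15 min, then OD450. Kd came from fitting background-subtracted absorbance against peptide concentration.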

[4] = Hemolytic activity in rabbit red blood cells incubated for 60 mins; format: ADME, cell-based, Oryctolagus cuniculus, Erythrocyte; conditions: red blood cells (erythrocytes)
How it was run: (§1)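 Fibrinogen-free rabbit blood was mixed with 0.9% saline and centrifuged to give a 2% red cell suspension. Peptide solutions were combined with the suspension, kept 60 min at 37 °C and centrifuged. Supernatant OD600 gave hemolysis, and HC50 is the 50% hemolytic concentration.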

Erythrocyte = assay: Hemolytic activity in rabbit red blood cells at 100 uM incubated for 60 mins; format: ADME, cell-based, Oryctolagus cuniculus; conditions: 1 h; how it was run: as §1
HEK-293T = assay: Cytotoxicity against human HEK293T cells at 50 uM incubated for 48 hrs by CCK-8 assay; format: cell-based
How it was run: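 HEK 293T cells were seeded at 5000 per well in DMEM with 10% FBS. Peptides were added at 0.78 to 50 μM for 48 h, and viability was read by CCK-8.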

[5] = Inhibition of Influenza A virus (H1N1) neuraminidase using 4-MU-NANA as substrate preincubated for 1 hr followed by substrate addition and measured after 18 hrs by fluorescence method
How it was run: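 Peptide dilutions were preincubated with diluted H1N1 virus for 1 h at 37 °C. 4-MU-NANA was then added and reactions ran 18 h at 37 °C. Released 4-methylumbelliferone was read by fluorescence (Ex 355/Em 460). IC50 is the peptide concentration reducing neuraminidase activity by 50%.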

Influenza A virus (H1N1) = assay: Inhibition of Influenza A virus (H1N1) neuraminidase at 25 uM using 4-MU-NANA as substrate after 60 mins by fluorescence method relative to control
How it was run: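 Time-course format: neuraminidase incubated with peptide (25 μM) in the presence of 4-MU-NANA substrate for up to 180 min. Fluorescence intensity read at successive time points and expressed as inhibition ratio. Mean ± SD, n = 6.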

[6] = […] assessed as compound remaining after 18 hrs by RP-HPLC analysis; format: ADME, cell-free; conditions: human, plasma
[7] = Drug uptake in human HEK293T cells at 2 uM measured upto 12 hrs by using rhodamine-labeled peptide by flow cytometric analysis; format: ADME, cell-based; conditions: hek-293t
How it was run: (§2)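 HEK 293T cells were given rhodamine-labelled peptides at 2 μM and sampled at 2, 4, 8 and 12 h. Cells were PBS-washed, fixed in 4% paraformaldehyde and DAPI-stained, then examined by laser scanning confocal microscopy and by FACS.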

[8] = Drug uptake in human HEK293T cells at 2 uM measured upto 12 hrs by using rhodamine-labeled peptide by DAPI staining based laser scanning confocal microscopic analysis; format: ADME, cell-based; conditions: hek-293t; how it was run: as §2
Influenza A virus [9] = assay: Antiviral activity against Influenza A virus (H1N1) infected in BALB/c mouse assessed as animal survival rate at 1 mg/kg/day, iv administered for 7 days and monitored for 15 days relative to control; format: functional; conditions: time 7 day
How it was run: (§3)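 Six-week-old male Balb/c mice, randomised into normal, PBS control and treated groups. Dosing began 4 h after H1N1 inoculation: peptide at 1 mg kg−1 per day or oseltamivir carboxylate at 50 mg kg−1 per day, iv once daily for seven days. Body weight and mortality were followed for 15 consecutive days; n = 6.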

Influenza A virus [10] = assay: Antiviral activity against Influenza A virus (H1N1) infected in BALB/c mouse assessed as recovery of normal body weight at 1 mg/kg/day, iv measured after 6 days; format: functional, organism-based; conditions: time 6.0 day; how it was run: as §3
Influenza A virus [11] = assay: Antiviral activity against Influenza A virus (H1N1) infected in BALB/c mouse assessed as reduction in lung index at 1 mg/kg/day, iv administered for 7 days and measured after 15 days; format: functional, organism-based; conditions: time 7.0 day
Influenza A virus [12] = assay: Antiviral activity against Influenza A virus (H1N1) infected in BALB/c mouse assessed as decrease in TNF-alpha expression at 1 mg/kg/day, iv measured on day 2 and day 4 by ELISA; format: functional, organism-based; conditions: time 2-4 day
How it was run: (§4)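 Balb/c mice were infected with H1N1 and treated iv once daily for seven days (peptide 1 mg kg−1 per day, starting 4 h post-inoculation), with PBS control and healthy groups. Serum was taken on days 2 and 4 post-inoculation. TNF-α, IL-6 and IFN-γ were measured by ELISA at A450. n = 6; Student's t test against the normal group.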

Influenza A virus [13] = assay: Antiviral activity against Influenza A virus (H1N1) infected in BALB/c mouse assessed as decrease in IL6 expression at 1 mg/kg/day, iv measured on day 2 and day 4 by ELISA; format: functional, organism-based; conditions: time 2-4 day; how it was run: as §4
Influenza A virus [14] = assay: Antiviral activity against Influenza A virus (H1N1) infected in BALB/c mouse assessed as decrease in INFgamma expression at 1 mg/kg/day, iv measured on day 2 and day 4 by ELISA; format: functional, organism-based; conditions: time 2-4 day; how it was run: as §4
[15] = Drug uptake in human HEK293T cells at 2 uM incubated for 12 hrs by HPLC analysis; format: ADME, cell-based; conditions: hek-293t
How it was run: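 HEK 293T cells were exposed to peptide at 2 μM for 12 h, washed twice with PBS and lysed; proteins were precipitated. Peptide was read by HPLC on a C18 column with 0.1% TFA in water and 0.1% TFA in 80% acetonitrile, gradient 14–34% B over 0–20 min, 1 mL min−1.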

Influenza A virus [16] = assay: Antiviral activity against Influenza A virus (H1N1) infected in BALB/c mouse assessed as animal survival rate at 50 mg/kg/day, iv administered for 7 days and monitored for 15 days relative to control; format: functional; conditions: time 7 day; how it was run: as §3

| Structure (SMILES) | IC50 (Influenza A virus [1]) [µM] | IC50 (Influenza A virus [2]) [µM] | Kd [3] [µM] | HC50 at 1 h [4] [µM] | Activity (Erythrocyte) | Activity (HEK-293T) | IC50 [5] [µM] | inhibition (Influenza A virus (H1N1)) [%] | Stabilty [6] | Drug uptake [7] | Drug uptake [8] | Activity (Influenza A virus [9]) [%] | Activity (Influenza A virus [10]) | Activity (Influenza A virus [11]) | Activity (Influenza A virus [12]) | Activity (Influenza A virus [13]) | Activity (Influenza A virus [14]) | Drug uptake [15] | Activity (Influenza A virus [16]) [%] |
| --- | --- | --- | --- | --- | --- | --- | --- | --- | --- | --- | --- | --- | --- | --- | --- | --- | --- | --- | --- |
| C[C@H](NC(=O)[C@@H](NC(=O)[C@H](CCCCN)NC(=O)[C@@H](Cc1c[nH]cn1)NC(=O)[C@@H](CC(=O)O)NC(=O)[C@@H](N)CC(=O)O)[C@@H](C)O)C(=O)N[C@@H](Cc1c[nH]cn1)C(=O)N[C@@H](CCC(N)=O)C(=O)O | 28.4 | 48.2 | 0.0386 | 25 |  |  |  |  |  |  |  |  |  |  |  |  |  |  |  |
| CSCC[C@H](NC(=O)[C@@H](NC(=O)[C@@H](CCCNC(=N)N)NC(=O)[C@@H](Cc1ccccc1)NC(=O)[C@H](N)CCC(=O)O)[C@@H](C)O)C(=O)N[C@H](C(=O)N[C@@H](Cc1c[nH]cn1)C(=O)N1CCC[C@H]1C(=O)N[C@@H](CCCCN)C(=O)O)C(C)C | 15.7 | 23.8 | 0.0203 | 25 | Non-Toxic | Non-Toxic |  |  |  |  |  |  |  |  |  |  |  |  |  |
| C[C@H](NC(=O)[C@@H](NC(=O)[C@H](CCCCN)NC(=O)[C@H](Cc1c[nH]cn1)NC(=O)[C@H](Cc1ccccc1)NC(=O)[C@H](CCC(=O)O)NC(=O)[C@H](N)CCCCN)[C@@H](C)O)C(=O)N[C@@H](CCC(N)=O)C(=O)N1CCC[C@H]1C(=O)O | 16.6 | 25.4 | 0.0286 | 25 |  |  | < 25 |  |  |  |  |  |  |  |  |  |  |  |  |
| C[C@H](NC(=O)[C@@H]1CCCN1C(=O)[C@H](CCCCN)NC(=O)[C@@H](CCCNC(=N)N)NC(=O)[C@@H](CCCNC(=N)N)NC(=O)[C@H](N)CCC(=O)O)C(=O)N[C@@H](CCC(N)=O)C(=O)N1CCC[C@H]1C(=O)O | 2.26 | 1.46 | 0.011 | 25 | Non-Toxic | Non-Toxic | 4.25 | 100 | Stable | Active | Active | 90 | Active | Active | Active | Active | Active | Active |  |
| C[C@H](NC(=O)[C@@H]1CCCN1C(=O)[C@H](CCCCN)NC(=O)[C@H](CCCNC(=N)N)NC(=O)[C@@H](Cc1c[nH]c2ccccc12)NC(=O)CN)C(=O)N[C@@H](CCC(N)=O)C(=O)N1CCC[C@H]1C(=O)O | 36 | 27.5 | 0.0277 | 25 | Non-Toxic | Non-Toxic |  |  | Stable | Active | Active |  | Active | Active | Active | Active | Active | Active |  |
| C[C@H](NC(=O)[C@@H]1CCCN1C(=O)[C@H](CCCCN)NC(=O)[C@@H](CCCNC(=N)N)NC(=O)[C@H](Cc1c[nH]cn1)NC(=O)CN)C(=O)N[C@@H](CCC(N)=O)C(=O)N1CCC[C@H]1C(=O)O | 28.4 | 31.3 |  | 25 |  |  | < 25 |  |  |  |  |  |  |  |  |  |  |  |  |
| CC(C)C[C@H](NC(=O)[C@@H]1CCCN1C(=O)[C@H](CCCNC(=N)N)NC(=O)[C@@H](CCCNC(=N)N)NC(=O)[C@@H](CCCNC(=N)N)NC(=O)[C@H](N)Cc1ccccc1)C(=O)N[C@@H](CCCNC(=N)N)C(=O)N[C@@H](C)C(=O)O | 22.7 | 50.2 |  | 25 | Non-Toxic | Non-Toxic |  |  |  |  |  |  |  |  |  |  |  |  |  |
| C[C@H](NC(=O)[C@@H]1CCCN1C(=O)[C@H](CCCCN)NC(=O)[C@H](CCC(=O)O)NC(=O)[C@@H](CCC(=O)O)NC(=O)[C@H](N)CCC(=O)O)C(=O)N[C@@H](CCC(N)=O)C(=O)N1CCC[C@H]1C(=O)O | 36.1 | 64.3 |  | 25 |  |  |  |  |  |  |  |  |  |  |  |  |  |  |  |
| CCC(CC)O[C@@H]1C=C(C(=O)O)C[C@H](N)[C@H]1NC(C)=O [OSELTAMIVIR CARBOXYLATE] | 0.0113 | 0.0056 |  |  |  |  |  |  |  |  |  |  |  |  |  |  |  |  | 100 |
| C[C@H](NC(=O)[C@H](CCC(N)=O)NC(=O)[C@H](C)NC(=O)[C@H](Cc1c[nH]cn1)NC(=O)[C@H](CCCCN)NC(=O)[C@H](CCCNC(=N)N)NC(=O)[C@@H](CC(=O)O)NC(=O)[C@H](N)CCC(=O)O)C(=O)O | 3.08 | 3.32 | 0.0366 | 25 |  |  | < 25 |  |  |  |  |  |  |  |  |  |  |  |  |
| CC(C)C[C@H](NC(=O)[C@@H](CCCNC(=N)N)NC(=O)[C@H](CCCCN)NC(=O)[C@H](N)Cc1c[nH]c2ccccc12)C(=O)N[C@@H](Cc1c[nH]cn1)C(=O)N[C@@H](Cc1c[nH]cn1)C(=O)N[C@@H](CCCCN)C(=O)N1CCC[C@H]1C(=O)N[C@@H](C)C(=O)O | 16 | 17.9 | 0.019 | 25 | Non-Toxic | Non-Toxic | < 25 |  |  |  |  |  |  |  |  |  |  |  |  |
